ChEMBL document CHEMBL4004835, “Discovery of Novel Disruptor of Silencing Telomeric 1-Like (DOT1L) Inhibitors using a Target-Specific Scoring Function for the (S)-Adenosyl-l-methionine (SAM)-Dependent Methyltransferase Family” (J Med Chem, 2017)
Activity calls are given as the source filed them. The rule behind the calls is not given here.

Legend:
[1] = molecular target: T1, Histone-lysine N-methyltransferase, H3 lysine-79 specific (Homo sapiens, UniProt Q8TEK3); test: Inhibition of N-terminal 6His-tagged human DOT1L (1 to 416 residues) expressed in Escherichia coli BL21(DE3) at 50 uM preincubated for 15 mins followed by [3H]-SAM addition measured after 120 mins by radioactive methylation assay
Procedure, shortened: (§1)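 DOT1L and compound preincubated 15 min at room temperature; oligonucleosome and 3H-SAM added; reaction 120 min at room temperature, stopped with cold SAM; transferred to 0.5% PEI-pretreated filter plate, washed 3× with water, read by liquid scintillation counting.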
Target sequence in this assay (Q8TEK3 whole entry, looked up, the tested form may be a part): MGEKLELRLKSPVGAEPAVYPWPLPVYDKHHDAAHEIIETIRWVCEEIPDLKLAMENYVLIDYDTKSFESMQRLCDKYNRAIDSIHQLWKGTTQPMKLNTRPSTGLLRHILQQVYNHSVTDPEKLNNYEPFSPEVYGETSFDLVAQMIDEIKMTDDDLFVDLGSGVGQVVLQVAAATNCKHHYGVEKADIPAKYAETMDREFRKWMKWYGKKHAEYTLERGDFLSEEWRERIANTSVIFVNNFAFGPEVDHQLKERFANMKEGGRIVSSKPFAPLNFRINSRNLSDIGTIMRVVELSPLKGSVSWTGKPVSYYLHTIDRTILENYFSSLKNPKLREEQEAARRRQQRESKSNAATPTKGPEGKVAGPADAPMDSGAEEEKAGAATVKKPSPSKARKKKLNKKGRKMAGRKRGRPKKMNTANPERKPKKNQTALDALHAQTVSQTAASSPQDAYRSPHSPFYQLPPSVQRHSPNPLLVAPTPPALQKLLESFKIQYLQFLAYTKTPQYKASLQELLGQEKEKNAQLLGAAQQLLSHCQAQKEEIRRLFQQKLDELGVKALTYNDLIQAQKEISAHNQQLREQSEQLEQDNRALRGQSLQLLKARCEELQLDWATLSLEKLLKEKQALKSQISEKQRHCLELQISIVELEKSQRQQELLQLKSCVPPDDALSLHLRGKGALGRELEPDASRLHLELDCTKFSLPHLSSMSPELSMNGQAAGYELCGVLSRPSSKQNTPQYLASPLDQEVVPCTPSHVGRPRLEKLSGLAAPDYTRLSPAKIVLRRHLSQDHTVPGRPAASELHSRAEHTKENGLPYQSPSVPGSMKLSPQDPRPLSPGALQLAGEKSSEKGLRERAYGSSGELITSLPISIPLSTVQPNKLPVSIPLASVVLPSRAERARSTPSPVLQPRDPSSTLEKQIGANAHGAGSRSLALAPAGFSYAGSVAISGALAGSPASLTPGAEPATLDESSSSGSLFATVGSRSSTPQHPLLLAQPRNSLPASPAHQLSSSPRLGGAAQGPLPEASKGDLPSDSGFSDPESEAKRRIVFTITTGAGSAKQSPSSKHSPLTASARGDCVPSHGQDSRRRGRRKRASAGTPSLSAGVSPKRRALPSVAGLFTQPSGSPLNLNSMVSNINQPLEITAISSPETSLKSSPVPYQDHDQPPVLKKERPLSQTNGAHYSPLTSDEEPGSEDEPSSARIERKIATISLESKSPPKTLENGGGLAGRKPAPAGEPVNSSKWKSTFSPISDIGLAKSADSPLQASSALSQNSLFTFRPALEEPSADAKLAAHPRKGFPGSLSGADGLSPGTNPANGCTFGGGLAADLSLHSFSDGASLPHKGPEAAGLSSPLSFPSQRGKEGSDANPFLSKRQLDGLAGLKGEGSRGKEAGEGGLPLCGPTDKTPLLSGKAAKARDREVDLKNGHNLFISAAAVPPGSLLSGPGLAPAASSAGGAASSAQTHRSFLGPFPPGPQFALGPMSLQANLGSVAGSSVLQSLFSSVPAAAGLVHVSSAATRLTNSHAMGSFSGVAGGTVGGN

[2] = molecular target: T1, Histone-lysine N-methyltransferase, H3 lysine-79 specific; test: Inhibition of N-terminal 6His-tagged human DOT1L (1 to 416 residues) expressed in Escherichia coli BL21(DE3) at 50 uM using histone H3 as substrate preincubated for 15 mins followed by SAM addition measured after 60 mins by AlphaLISA assay
Procedure, shortened: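 DOT1L (80 nM final) preincubated with compound 15 min at 25 °C; SAM 1 mM and oligonucleosomes 0.25 ng/μL added in 50 mM Tris-HCl pH 8.0, 150 mM NaCl, 3 mM MgCl2, 0.1% BSA, 60 min at 25 °C; stopped with high-salt buffer; H3K79me2 detected with anti-H3 acceptor beads, biotinylated antibody, then streptavidin donor beads.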
Target sequence in this assay (Q8TEK3 whole entry, looked up, the tested form may be a part): as above

[3] = molecular target: T1, Histone-lysine N-methyltransferase, H3 lysine-79 specific; test: Inhibition of N-terminal 6His-tagged human DOT1L (1 to 416 residues) expressed in Escherichia coli BL21(DE3) at preincubated for 15 mins followed by [3H]-SAM addition measured after 120 mins by radioactive methylation assay; procedure, shortened: as §1
Target sequence in this assay (Q8TEK3 whole entry, the tested form may be a part): as the sequence (Q8TEK3 whole entry, looked up, the tested form may be a part) above

[4] = molecular target: T1, Histone-lysine N-methyltransferase, H3 lysine-79 specific; test: Inhibition of N-terminal 6His-tagged human DOT1L (1 to 416 residues) expressed in Escherichia coli BL21(DE3) at 50 and 100 uM preincubated for 15 mins followed by [3H]-SAM addition measured after 120 mins by radioactive methylation assay; procedure, shortened: as §1
Target sequence in this assay (Q8TEK3 whole entry, looked up, the tested form may be a part): as above

Row | inhibition [1] [%] | Compound | further results
1 | 54 | COc1ccc(-c2nn3c(Cn4nnc5ccccc54)nnc3s2)cc1 | –
2 | 50 | CCOc1ccc(-c2nn3c(Cn4nnc5ccccc54)nnc3s2)cc1 | –
3 | 53 | c1ccc(-c2nn3c(Cn4nnc5ccccc54)nnc3s2)nc1 | –
4 | 43 | c1ccc(OCc2nn3c(Cn4nnc5ccccc54)nnc3s2)cc1 | –
5 | 55 | COc1ccccc1-c1nn2c(Cn3nnc4ccccc43)nnc2s1 | –
6 | 48 | c1coc(-c2nn3c(Cn4nnc5ccccc54)nnc3s2)c1 | –
7 | 50 | Cc1cccc(OCc2nn3c(Cn4nnc5ccccc54)nnc3s2)c1 | –
8 | 69 | Fc1ccc(-c2nn3c(Cn4nnc5ccccc54)nnc3s2)cc1 | IC50 [3]: 4.64 µM
9 | 67 | CC(C)(C)c1ccc(-c2nn3c(Cn4nnc5ccccc54)nnc3s2)cc1 | IC50 [3]: 4.48 µM
10 | 50 | Brc1ccc(-c2nn3c(Cn4nnc5ccccc54)nnc3s2)cc1 | –
11 | 70 | COc1cccc(-c2nn3c(Cn4nnc5ccccc54)nnc3s2)c1 | IC50 [3]: 6.47 µM
12 | 63 | c1ccc(Cc2nn3c(Cn4nnc5ccccc54)nnc3s2)cc1 | IC50 [3]: 19.4 µM
13 | 55 | Cc1ccccc1-c1nn2c(Cn3nnc4ccccc43)nnc2s1 | –

The remaining lines, values behind:

Row | Compound | inhibition [1] [%] | further results
14 | c1ccc2c(c1)nnn2Cc1nnc2sc(C34CC5CC(CC(C5)C3)C4)nn12 | 38 | –
15 | CC(C)N(CCCNC(=O)Nc1ccc(C(C)(C)C)cc1)C[C@H]1O[C@@H](n2ccc3c(N)ncnc32)[C@H](O)[C@@H]1O | – | inhibition [2]: > 40%
16 | COc1ccc(-c2nn3c(Cn4nnc5ccccc54)nnc3s2)cc1OC | 56 | –
17 | Brc1cccc(-c2nn3c(Cn4cnc5ccccc54)nnc3s2)c1 | 62 | IC50 [3]: 4.09 µM
18 | CCc1nnc2sc(-c3cccc(F)c3)nn12 | 13 | –
19 | Fc1cccc(-c2nn3c(Cc4ccccc4F)nnc3s2)c1 | 25 | –
20 | Fc1cccc(-c2nn3c(Cn4cnc5ccccc54)nnc3s2)c1 | 57 | –
21 | Fc1cccc(-c2nn3c(-c4ccccc4)nnc3s2)c1 | 15 | –
22 | c1ccc(-c2nn3c(Cn4cnc5ccccc54)nnc3s2)cc1 | 55 | –
23 | Fc1cccc(-c2nn3c(Cc4ccccc4)nnc3s2)c1 | 33 | –
24 | Cc1ccc(-c2nn3c(Cn4cnc5ccccc54)nnc3s2)cc1C | 72 | IC50 [3]: 17.4 µM
25 | Fc1cccc(-c2nn3c(CCc4ccccc4)nnc3s2)c1 | 18 | –
26 | Fc1cccc(-c2nn3c(CN4CCCCC4)nnc3s2)c1 | 6 | –
27 | CCOc1cc(CNCc2ccc(C(=O)O)cc2)ccc1OCc1cccs1 | – | inhibition [4]: Active; inhibition [2]: > 40%
28 | Cc1ccccc1Cc1nnc2sc(-c3cccc(F)c3)nn12 | 27 | –
29 | Fc1cccc(-c2nn3c(CSc4ccccc4)nnc3s2)c1 | 21 | –
30 | O=C1C/C(=N\Nc2nc(-c3cccc(O)c3)cs2)c2ccccc21 | – | inhibition [4]: Active; inhibition [2]: > 40%
31 | Cc1ccc(Cn2c(SCC(=O)N/N=C/c3ccc(O)cc3)nc3ccccc32)cc1 | – | inhibition [4]: Active; inhibition [2]: > 40%
32 | c1ccc2c(c1)nnn2Cc1nnc2sc(-c3ccc4c(c3)OCCO4)nn12 | 66 | IC50 [3]: 8.4 µM
33 | Cc1nc2ccccc2n1Cc1nnc2sc(-c3ccc(F)c(Br)c3)nn12 | 49 | –
34 | Fc1cccc(-c2nn3c(-c4cccc(F)c4)nnc3s2)c1 | 11 | –
35 | CCCc1nnc2sc(-c3cccc(F)c3)nn12 | 35 | –
36 | Cc1ccc(OCc2nn3c(Cn4nnc5ccccc54)nnc3s2)cc1 | 52 | –
37 | c1ccc2c(c1)nnn2Cc1nnc2sc(-c3ccc4c(c3)OCO4)nn12 | 65 | IC50 [3]: 3.96 µM
